# Laboratory results taken from ChEMBL document CHEMBL1142971, “NO-donor COX-2 inhibitors. New nitrooxy-substituted 1,5-diarylimidazoles endowed with COX-2 inhibitory and vasodilator properties” (J Med Chem, 2007).
# How the values were obtained:
# [1] = organism: Rattus norvegicus; experiment: Vasodilation of phenylephrine-induced contraction in Wistar rat aorta in the presence of ODQ; assay type: functional
# Method in brief: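 Rat aortic strips (male Wistar, 180-200 g) were equilibrated 120 min. 1 μM ODQ (sGC inhibitor) was added to the bath 5 min before contraction with 1 μM L-phenylephrine. At plateau, cumulative vasodilator concentrations were added. Isometric relaxation was recorded and given as EC50 ± SE (μM).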
# [2] = biological target: Prostaglandin G/H synthase 1 (Homo sapiens, UniProt P23219); experiment: Inhibition of COX1 in human whole blood assessed as TxB2 production after 1 hr; assay type: tissue-based
# [3] = biological target: T1, Prostaglandin G/H synthase 2 (Homo sapiens, UniProt P35354)
# T1 sequence (P35354 whole entry): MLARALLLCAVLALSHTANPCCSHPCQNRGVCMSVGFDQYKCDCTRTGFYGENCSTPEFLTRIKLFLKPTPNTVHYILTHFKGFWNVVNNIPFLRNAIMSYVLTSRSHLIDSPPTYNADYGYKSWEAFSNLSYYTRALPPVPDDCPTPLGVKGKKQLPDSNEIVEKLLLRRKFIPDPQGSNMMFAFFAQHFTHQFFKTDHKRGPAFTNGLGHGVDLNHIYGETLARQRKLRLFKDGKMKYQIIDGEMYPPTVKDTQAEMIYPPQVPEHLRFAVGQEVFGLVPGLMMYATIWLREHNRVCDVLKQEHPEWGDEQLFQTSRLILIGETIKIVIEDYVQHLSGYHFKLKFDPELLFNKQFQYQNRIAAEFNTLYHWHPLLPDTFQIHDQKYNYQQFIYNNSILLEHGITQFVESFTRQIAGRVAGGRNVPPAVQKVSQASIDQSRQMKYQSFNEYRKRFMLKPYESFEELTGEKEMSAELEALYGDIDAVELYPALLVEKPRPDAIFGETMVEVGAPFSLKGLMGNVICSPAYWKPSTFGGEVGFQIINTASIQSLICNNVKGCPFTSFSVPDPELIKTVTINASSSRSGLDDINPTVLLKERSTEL
# [4] = Stability in human serum at 100 uM after 24 hrs; assay type: ADME, cell-free; settings: read-out: Stability
# Method in brief: (§1)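 Compound incubated at 37 ± 0.5 °C in human serum or human whole blood. Aliquots taken at set times were diluted 1:2 with acetonitrile containing 0.1% TFA to deproteinize, then sonicated, vortexed, centrifuged 15 min at 2150 × g and filtered.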
# [5] = organism: Rattus norvegicus; experiment: Vasodilation of phenylephrine-induced contraction in Wistar rat aorta; assay type: functional
# Method in brief: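 Thoracic aortic strips from male Wistar rats (180-200 g) were equilibrated 120 min and precontracted with 1 μM L-phenylephrine. At plateau, cumulative concentrations of vasodilator were added, with DMSO as vehicle. Relaxation was recorded isometrically and reported as EC50 ± SE (μM).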
# [6] = Stability in human whole blood at 100 uM after 24 hrs; assay type: ADME, tissue-based; settings: read-out: Stability; method in brief: as §1
# [7] = organism: Rattus norvegicus; experiment: Vasodilation of phenylephrine-induced contraction in Wistar rat aorta in the presence of HbO2; assay type: functional
# Sequence of Prostaglandin G/H synthase 1 (P23219 whole entry): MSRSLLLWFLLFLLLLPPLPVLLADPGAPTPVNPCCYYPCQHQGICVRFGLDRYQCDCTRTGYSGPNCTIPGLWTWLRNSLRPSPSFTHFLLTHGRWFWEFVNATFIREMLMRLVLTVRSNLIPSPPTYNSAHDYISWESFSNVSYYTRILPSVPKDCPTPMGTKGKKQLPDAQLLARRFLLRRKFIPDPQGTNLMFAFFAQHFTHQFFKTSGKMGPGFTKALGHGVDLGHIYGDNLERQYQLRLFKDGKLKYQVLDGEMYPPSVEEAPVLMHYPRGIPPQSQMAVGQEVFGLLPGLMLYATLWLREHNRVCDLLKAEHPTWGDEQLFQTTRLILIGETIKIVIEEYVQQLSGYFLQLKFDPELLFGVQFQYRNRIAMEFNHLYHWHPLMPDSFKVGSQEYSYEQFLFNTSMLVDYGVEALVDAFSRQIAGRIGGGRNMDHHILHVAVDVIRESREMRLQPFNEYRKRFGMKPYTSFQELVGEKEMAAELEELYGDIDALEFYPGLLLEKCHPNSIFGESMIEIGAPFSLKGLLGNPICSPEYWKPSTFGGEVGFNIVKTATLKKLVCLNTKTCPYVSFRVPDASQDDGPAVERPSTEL
Structure (SMILES),EC50 [1] [µM],IC50 [2] [µM],IC50 [3] [µM],"remaining at 24 h, 100 µM [4] [%]",EC50 [5] [µM],"remaining at 24 h, 100 µM [6] [%]",EC50 [7] [µM]
COc1ccc(-c2c(Cl)ncn2-c2ccc(S(C)(=O)=O)cc2)cc1F,24,5.8,0.09,,,,
CS(=O)(=O)c1ccc(-n2cnc(Cl)c2-c2ccc(OCCCO)c(F)c2)cc1,,> 100,> 100,,,,
CS(=O)(=O)c1ccc(-n2cnc(Cl)c2-c2ccc(OCCO)c(F)c2)cc1,,> 100,56,,,,
NS(=O)(=O)c1ccc(-n2cnc(Cl)c2-c2ccc(OCCO)c(F)c2)cc1,,> 100,20,,,,
NS(=O)(=O)c1ccc(-n2cnc(Cl)c2-c2ccc(OCCO[N+](=O)[O-])c(F)c2)cc1,12,> 100,,> 98,0.051,58.8,
CS(=O)(=O)c1ccc(-n2cnc(Cl)c2-c2ccc(OCCO[N+](=O)[O-])c(F)c2)cc1,6.5,> 100,,> 98,0.021,53.3,
CS(=O)(=O)c1ccc(-n2cnc(Cl)c2-c2ccc(OCCCO[N+](=O)[O-])c(F)c2)cc1,6.3,> 100,14,> 98,0.078,60.6,
CS(=O)(=O)c1ccc(-n2cnc(Cl)c2-c2ccc(OCC(CO[N+](=O)[O-])O[N+](=O)[O-])c(F)c2)cc1 (centres undefined),> 100,> 100,76,> 97,,43.6,0.061
NS(=O)(=O)c1ccc(-n2cnc(Cl)c2-c2ccc(OCCCO[N+](=O)[O-])c(F)c2)cc1,18,> 100,16,> 98,0.1,64.1,
NS(=O)(=O)c1ccc(-n2cnc(Cl)c2-c2ccc(OCCCO)c(F)c2)cc1,,> 100,> 100,,,,
COc1ccc(-c2c(Cl)ncn2-c2ccc(S(N)(=O)=O)cc2)cc1F [CIMICOXIB],25,1.9,,,,,
O=[N+]([O-])O[C@H]1CO[C@H]2[C@@H]1OC[C@H]2O[N+](=O)[O-] [ISOSORBIDE DINITRATE],> 100,,,,4.7,,55
